Source: ChEMBL document CHEMBL3102807, “Angustifonines A and B, cytotoxic bisindole alkaloids from Bousigonia angustifolia” (J Nat Prod, 2014)

What was measured:
Type in all cases: functional, cell-based
[1] = system: HL-60; experiment: Cytotoxicity against human HL60 cells after 48 hrs by MTT assay; details: HL-60, 48 h
Outline: (§1)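 Cells kept in RPMI-1640 or DMEM with 10% FBS, 37 °C, 5% CO2; adherent cells allowed to attach 12 h in 96-well plates. Exposed in triplicate to 0.0625, 0.32, 1.6, 8 and 40 μM for 48 h, cisplatin and paclitaxel as positive controls. MTT (100 μg/well) added for 4 h at 37 °C, lysis in 20% SDS/50% DMF, OD at 595 nm; IC50 by Reed–Muench method.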

[2] = system: A549; experiment: Cytotoxicity against human A549 cells after 48 hrs by MTT assay; details: A549, 48 h; outline: as §1
[3] = system: MCF7; experiment: Cytotoxicity against human MCF7 cells after 48 hrs by MTT assay; details: MCF7, 48 h; outline: as §1
[4] = system: SMMC-7721; experiment: Cytotoxicity against human SMMC7721 cells after 48 hrs by MTT assay; details: SMMC-7721, 48 h; outline: as §1
[5] = system: SW480; experiment: Cytotoxicity against human SW480 cells after 48 hrs by MTT assay; details: SW480, 48 h; outline: as §1

Compound: CC[C@]12C=CCN3Cc4c(n(c5ccccc5c4=O)[C@@H](c4cc5c(cc4OC)NC4=C(C(=O)OC)C[C@]6([C@@H](C)O)C=CCN7CC[C@@]45[C@@H]76)C1)[C@@H]32
- IC50 [1]: 9.6 µM
- IC50 [2]: 16.2 µM
- IC50 [3]: 12.1 µM
- IC50 [4]: 15.3 µM
- IC50 [5]: 13.9 µM

Compound: CC(=O)O[C@H]1C(=O)[C@@]2(C)[C@H]([C@H](OC(=O)c3ccccc3)[C@]3(O)C[C@H](OC(=O)[C@H](O)[C@@H](NC(=O)c4ccccc4)c4ccccc4)C(C)=C1C3(C)C)[C@]1(OC(C)=O)CO[C@@H]1C[C@@H]2O [PACLITAXEL]
- IC50 [1]: < 0.008 µM
- IC50 [2]: < 0.008 µM
- IC50 [3]: < 0.008 µM
- IC50 [4]: < 0.008 µM
- IC50 [5]: < 0.008 µM

Compound: CC[C@]12C=CCN3Cc4c(n(c5ccccc5c4=O)[C@@H](c4cc5c(cc4OC)NC4=C(C(=O)OC)C[C@]6(CC)C=CCN7CC[C@@]45[C@@H]76)C1)[C@@H]32
- IC50 [1]: 3.03 µM
- IC50 [2]: 7.23 µM
- IC50 [3]: 3.61 µM
- IC50 [4]: 10.6 µM
- IC50 [5]: 2.71 µM
